Assay results as given in ChEMBL document CHEMBL1138658, “Novel 2-aminotetralin and 3-aminochroman derivatives as selective serotonin 5-HT7 receptor agonists and antagonists” (J Med Chem, 2004).

Tests used:
Rattus norvegicus = organism: Rattus norvegicus; test: Inhibition of 3[H]8-OH--DPAT and [3H]5-HT binding to 5-hydroxytryptamine 1A receptor and 5-hydroxytryptamine 7 receptor in rat
Method in brief: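 Displacement binding with [3H]-8-OH-DPAT at 5-HT1A in rat hippocampal cells, and with [3H]-5-HT at rat 5-HT7 expressed in CHO or Sf9 cells.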

[1] = target: 5-hydroxytryptamine receptor 7 (Rattus norvegicus, UniProt P32305); test: Inhibition of [3H]-5-HT binding to rat 5-hydroxytryptamine 7 receptor
Method in brief: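 Rat 5-HT7 receptor expressed in CHO or Sf9 cells; [3H]-5-HT radioligand displacement.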

[2] = target: 5-hydroxytryptamine receptor 7 (Rattus norvegicus) (UniProt P32305); test: Stimulation of cAMP production in CHO cells expressing rat 5-hydroxytryptamine 7 receptor; Antagonist; assay type: functional, cell-based; conditions: filed as antagonist
Method in brief: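 Functional assay in CHO cells expressing rat 5-HT7 receptor, read as cAMP production. Efficacy is expressed as % of the cAMP production stimulated by 5-HT.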

[3] = target: T1, 5-hydroxytryptamine receptor 1A (Rattus norvegicus, UniProt P19327); test: Inhibition of [3H]8-OH-DPAT binding to rat 5-hydroxytryptamine 1A receptor
T1 sequence (P19327 whole entry): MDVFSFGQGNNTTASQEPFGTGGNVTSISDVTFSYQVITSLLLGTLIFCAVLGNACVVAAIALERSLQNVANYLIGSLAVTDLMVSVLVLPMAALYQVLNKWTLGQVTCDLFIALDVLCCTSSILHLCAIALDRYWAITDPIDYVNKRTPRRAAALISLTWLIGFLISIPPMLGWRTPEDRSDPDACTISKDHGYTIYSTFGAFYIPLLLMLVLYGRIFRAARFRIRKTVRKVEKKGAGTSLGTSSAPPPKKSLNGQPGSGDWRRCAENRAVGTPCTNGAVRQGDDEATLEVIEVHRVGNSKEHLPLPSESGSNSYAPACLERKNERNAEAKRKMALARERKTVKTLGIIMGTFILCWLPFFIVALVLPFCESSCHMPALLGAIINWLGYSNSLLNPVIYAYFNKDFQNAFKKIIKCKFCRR
Method in brief: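 Radioligand [3H]-8-OH-DPAT; receptor source either CHO cells expressing human 5-HT1A or rat hippocampal cells.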

[4] = target: 5-hydroxytryptamine receptor 7 (Rattus norvegicus) (UniProt P32305); test: Stimulation of cAMP production in CHO cells expressing rat 5-hydroxytryptamine 7 receptor; assay type: functional, cell-based
Method in brief: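 cAMP production in CHO cells expressing rat 5-HT7 receptor. Efficacy is expressed as percent of the 5-HT-stimulated production.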

[5] = target: D(2) dopamine receptor (Homo sapiens) (UniProt P14416); test: Inhibition of [3H]raclopride binding to Dopamine receptor D2A in human
D(2) dopamine receptor (Homo sapiens), sequence (P14416 whole entry, looked up): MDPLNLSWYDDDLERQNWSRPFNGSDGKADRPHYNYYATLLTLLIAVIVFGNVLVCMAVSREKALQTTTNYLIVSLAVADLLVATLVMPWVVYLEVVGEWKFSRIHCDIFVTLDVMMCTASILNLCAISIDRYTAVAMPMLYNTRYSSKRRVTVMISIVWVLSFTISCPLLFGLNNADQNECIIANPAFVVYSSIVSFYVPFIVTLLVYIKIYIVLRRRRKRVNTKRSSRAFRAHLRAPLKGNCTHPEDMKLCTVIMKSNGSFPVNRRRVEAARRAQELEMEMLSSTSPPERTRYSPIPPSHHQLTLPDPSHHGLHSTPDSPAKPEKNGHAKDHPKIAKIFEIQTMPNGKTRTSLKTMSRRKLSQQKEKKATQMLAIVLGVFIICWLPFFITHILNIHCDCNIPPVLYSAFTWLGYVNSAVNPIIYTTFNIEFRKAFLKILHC

5-hydroxytryptamine receptor 7 (Rattus norvegicus), sequence (P32305 whole entry): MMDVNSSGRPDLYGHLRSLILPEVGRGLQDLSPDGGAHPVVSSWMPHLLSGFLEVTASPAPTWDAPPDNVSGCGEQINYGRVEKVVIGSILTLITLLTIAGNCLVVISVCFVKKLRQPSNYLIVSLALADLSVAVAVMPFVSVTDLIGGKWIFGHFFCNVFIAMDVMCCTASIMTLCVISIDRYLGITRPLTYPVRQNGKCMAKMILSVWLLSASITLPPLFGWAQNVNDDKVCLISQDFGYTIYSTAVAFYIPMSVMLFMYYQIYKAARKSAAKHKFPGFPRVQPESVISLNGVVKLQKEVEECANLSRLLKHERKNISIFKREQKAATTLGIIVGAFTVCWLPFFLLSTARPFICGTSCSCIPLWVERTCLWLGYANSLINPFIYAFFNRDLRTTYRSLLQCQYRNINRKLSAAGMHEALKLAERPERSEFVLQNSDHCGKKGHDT
5-hydroxytryptamine receptor 7, sequence (P32305 whole entry): as above

Compound	Ratio (Rattus norvegicus)	Ki [1] [nM]	Efficacy [2]	Ki [3] [nM]	Efficacy [4] [%]	Ki [5] [nM]
O=S(=O)(c1ccc2c(c1)CC=C2)N1CCC[C@@H]1CCN1CCC(Oc2ccc(Cl)cc2)CC1	282	1.99	Antagonist	562		
CCCN(CCC)[C@H]1CCc2c(cccc2-c2ccccc2OC)C1	6.8	1.73		11.7	100	
O=C1c2ccccc2CCCN1CCN1CCC(n2c(=O)[nH]c3cc(F)ccc32)CC1		2.24		479		
COc1cccc(OC)c1-c1cccc2c1OC[C@H](N(C)C)C2	> 189	5.29		> 1000	28	
COc1cccc(OC)c1-c1cccc2c1CC[C@H](N)C2	> 12.7	78.7		> 1000		
CCCN(CCC)[C@H]1COc2c(cccc2-c2ccc(OC)cc2)C1		12.6		1.31	91	
Cc1cccc(C#N)c1-c1cccc2c1-c1cccc3c1[C@@H](C2)N(C)CC3	37		Antagonist	142		498
O=C1Nc2cccc3c2C1(CCCCN1CCc2sccc2C1)CCC3 (configuration not stated)	79	6.46	Antagonist	513		
CCCN(CCC)[C@H]1COc2c(cccc2-c2ccccc2)C1		2.92		1.23	100	
CCCN(CCC)[C@H]1CCc2c(cccc2-c2ccccc2)C1	0.26	3.38		0.87	100	
CCCN(CCC)[C@H]1COc2c(cccc2-c2ccccc2OC)C1	3.8	2.7		10.3	100	512
CCCN(CCC)[C@@H]1COc2c(cccc2-c2ccccc2OC)C1	1.9	364		680		2110
CCCN(CCC)[C@H]1COc2c(cccc2-c2c(OC)cccc2OC)C1	27	6.44		174	154	
O=C1c2ccccc2CCCN1CCN1CCC(n2c(O)nc3cc(F)ccc32)CC1			Antagonist			
CCCN(CCC)[C@H]1CCc2c(cccc2-c2ccc(OC)cc2)C1	0.12	12.4		1.49		
